Data from ChEMBL document CHEMBL3856209, “Novel pyrazolopyridine derivatives as potential angiogenesis inhibitors: Synthesis, biological evaluation and transcriptome-based mechanistic analysis” (Eur J Med Chem, 2016).
Calls of active or inactive are those of the source.

Assays:
[1] = test system: HUVEC; assay: Effect on CKS1B gene expression in serum-starved HUVEC after 6 hrs by microarray analysis relative to control; format: functional, Homo sapiens
Procedure, shortened: (§1)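 Serum-starved confluent HUVEC treated with 2 μM compound or DMSO in 2.5% FBS for 6 h or 24 h; RNA hybridized to Illumina Human-HT12 arrays. Data background-corrected, vst-transformed and rsn-normalized. Differential probes called by moderated paired t-test (limma) at p < 0.05 and log2 fold change >|0.5| vs DMSO.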

[2] = test system: HUVEC; assay: Effect on SIVA1 gene expression in serum-starved HUVEC after 6 hrs by microarray analysis relative to control; format: functional, Homo sapiens
[3] = test system: HUVEC; assay: Effect on SLC30A7 gene expression in serum-starved HUVEC after 6 hrs by microarray analysis relative to control; format: functional, Homo sapiens
[4] = test system: HUVEC; assay: Effect on CKS2 gene expression in serum-starved HUVEC after 24 hrs by microarray analysis relative to control; format: functional, Homo sapiens
Procedure, shortened: (§2)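 Confluent, serum-starved HUVEC (pooled from 3–5 donors, passage ≤4) treated with 2 μM compound or vehicle with 2.5% FBS for 6 h or 24 h. Total RNA hybridized to Illumina Human-HT12 arrays. Data were background-corrected, vst-transformed and rsn-normalized. Hits called by moderated paired t-test versus DMSO-treated cells, p < 0.05 and log2 fold change >|0.5|.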

[5] = test system: HUVEC; assay: Effect on FILIP1L gene expression in serum-starved HUVEC after 24 hrs by microarray analysis relative to control; format: functional, Homo sapiens; procedure, shortened: as §2
[6] = test system: HUVEC; assay: Effect on CKS2 gene expression in serum-starved HUVEC after 6 hrs by microarray analysis relative to control; format: functional, Homo sapiens; procedure, shortened: as §2
[7] = test system: HUVEC; assay: Effect on SIVA1 gene expression in serum-starved HUVEC after 24 hrs by microarray analysis relative to control; format: functional, Homo sapiens
[8] = test system: HUVEC; assay: Effect on GANAB gene expression in serum-starved HUVEC after 24 hrs by microarray analysis relative to control; format: functional, Homo sapiens; procedure, shortened: as §2
[9] = test system: HUVEC; assay: Effect on SND1-IT1 gene expression in serum-starved HUVEC after 6 hrs by microarray analysis relative to control; format: functional, Homo sapiens
[10] = test system: HUVEC; assay: Effect on IL10 gene expression in serum-starved HUVEC after 24 hrs by microarray analysis relative to control; format: functional, Homo sapiens; procedure, shortened: as §2
[11] = test system: HUVEC; assay: Effect on LPIN1 gene expression in serum-starved HUVEC after 24 hrs by microarray analysis relative to control; format: functional, Homo sapiens
[12] = test system: HUVEC; assay: Effect on SULT1C4 gene expression in serum-starved HUVEC after 6 hrs by microarray analysis relative to control; format: functional, Homo sapiens
[13] = test system: HUVEC; assay: Effect on HLA-DRB4 gene expression in serum-starved HUVEC after 6 hrs by microarray analysis relative to control; format: functional, Homo sapiens; procedure, shortened: as §2
[14] = test system: HUVEC; assay: Effect on MYO10 gene expression in serum-starved HUVEC after 6 hrs by microarray analysis relative to control; format: functional, Homo sapiens
[15] = test system: HUVEC; assay: Effect on SPRY4 gene expression in serum-starved HUVEC after 24 hrs by microarray analysis relative to control; format: functional, Homo sapiens
[16] = test system: HUVEC; assay: Effect on GLIPR1 gene expression in serum-starved HUVEC after 6 hrs by microarray analysis relative to control; format: functional, Homo sapiens; procedure, shortened: as §2
[17] = test system: HUVEC; assay: Effect on F2RL1 gene expression in serum-starved HUVEC after 6 hrs by microarray analysis relative to control; format: functional, Homo sapiens
Procedure, shortened: (§3)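 Confluent serum-starved HUVEC (primary, pooled from 3–5 donors, passage ≤4) treated with 2 μM compound or DMSO vehicle in 2.5% FBS for 6 h or 24 h. Total RNA hybridized to Illumina Human-HT12 arrays, background-corrected, vst-transformed and rsn-normalized. Differential expression versus DMSO by moderated paired t-test (p < 0.05, |log2 fold change| > 0.5).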

[18] = Downregulation of HMOX1 gene expression in serum-starved HUVEC at 2 uM after 24 hrs by qRT-PCR analysis; format: functional, cell-based; settings: Homo sapiens
Procedure, shortened: (§4)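 Serum-starved confluent HUVEC treated with 2 μM compound or vehicle in 2.5% FBS for 24 h. Total RNA isolated and qRT-PCR run in triplicate (95 °C 5 min; 40 cycles of 95 °C 5 s, 58 °C 20 s, 72 °C 5 s), normalized to RPS18S. Fold change vs control, n = 3.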

[19] = test system: HUVEC; assay: Effect on CMTM7 gene expression in serum-starved HUVEC after 24 hrs by microarray analysis relative to control; format: functional, Homo sapiens; procedure, shortened: as §3
[20] = test system: HUVEC; assay: Effect on TUBB2B gene expression in serum-starved HUVEC after 24 hrs by microarray analysis relative to control; format: functional, Homo sapiens
[21] = test system: HUVEC; assay: Effect on HAVCR2 gene expression in serum-starved HUVEC after 6 hrs by microarray analysis relative to control; format: functional, Homo sapiens; procedure, shortened: as §3
[22] = test system: HUVEC; assay: Effect on GINS2 gene expression in serum-starved HUVEC after 24 hrs by microarray analysis relative to control; format: functional, Homo sapiens; procedure, shortened: as §2
[23] = test system: HUVEC; assay: Effect on HLA-B gene expression in serum-starved HUVEC after 24 hrs by microarray analysis relative to control; format: functional, Homo sapiens; procedure, shortened: as §2
[24] = test system: HUVEC; assay: Effect on MTSS1 gene expression in serum-starved HUVEC after 6 hrs by microarray analysis relative to control; format: functional, Homo sapiens
[25] = test system: HUVEC; assay: Effect on LIPG gene expression in serum-starved HUVEC after 24 hrs by microarray analysis relative to control; format: functional, Homo sapiens
[26] = test system: HUVEC; assay: Effect on DBI gene expression in serum-starved HUVEC after 6 hrs by microarray analysis relative to control; format: functional, Homo sapiens
Procedure, shortened: (§5)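 Serum-starved confluent HUVEC (primary, pooled from 3–5 donors, passage ≤4) treated with 2 μM test compound or DMSO vehicle (working dilutions ≤0.1% v/v) in presence of 2.5% FBS for 6 h or 24 h; total RNA hybridized to Illumina Human-HT12 arrays; background correction, vst, rsn normalization; moderated paired t-test versus DMSO, thresholds p < 0.05 and log2 fold change >|0.5|.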

[27] = test system: HUVEC; assay: Effect on HLA-DPA1 gene expression in serum-starved HUVEC after 24 hrs by microarray analysis relative to control; format: functional, Homo sapiens; procedure, shortened: as §2
[28] = Downregulation of CDC20 gene expression in serum-starved HUVEC at 2 uM after 24 hrs by qRT-PCR analysis; format: functional, cell-based; settings: Homo sapiens; procedure, shortened: as §4
[29] = test system: HUVEC; assay: Effect on CENPW gene expression in serum-starved HUVEC after 24 hrs by microarray analysis relative to control; format: functional, Homo sapiens; procedure, shortened: as §5
[30] = Upregulation of INSIG1 gene expression in serum-starved HUVEC at 2 uM after 24 hrs by qRT-PCR analysis; format: functional, cell-based; settings: Homo sapiens
[31] = test system: HUVEC; assay: Effect on NEDD9 gene expression in serum-starved HUVEC after 24 hrs by microarray analysis relative to control; format: functional, Homo sapiens
Procedure, shortened: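 Serum-starved confluent HUVEC (pooled from 3–5 donors, passage ≤4) were treated with 2 μM compound or vehicle in 2.5% FBS for 6 h or 24 h, and total RNA was isolated. Hybridization was on Illumina Human-HT12. Data were processed with bgAdjust, vst and rsn normalization. Changes versus DMSO were called by moderated paired t-test at p < 0.05 and |log2 fold change| > 0.5.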

[32] = test system: HUVEC; assay: Effect on ANGPTL4 gene expression in serum-starved HUVEC after 6 hrs by microarray analysis relative to control; format: functional, Homo sapiens; procedure, shortened: as §1
[33] = test system: HUVEC; assay: Effect on ITGA10 gene expression in serum-starved HUVEC after 24 hrs by microarray analysis relative to control; format: functional, Homo sapiens; procedure, shortened: as §2
[34] = test system: HUVEC; assay: Effect on YES1 gene expression in serum-starved HUVEC after 6 hrs by microarray analysis relative to control; format: functional, Homo sapiens
[35] = test system: HUVEC; assay: Effect on CXCR4 gene expression in serum-starved HUVEC after 24 hrs by microarray analysis relative to control; format: functional, Homo sapiens; procedure, shortened: as §3

Molecule COc1ccc(Cn2nc(-c3ccccc3)c3cc(Cl)nc(N4CCNCC4)c32)cc1 has a log2FC [1] of -0.0514, a log2FC [2] of -0.2087 and a log2FC [3] of 0.512. It also gave a log2FC [4] of -0.5724, a log2FC [5] of 0.0497 and a log2FC [6] of 0.2477. It also gave a log2FC [7] of -0.5225.

In the case of COc1ccc(Cn2nc(-c3ccccc3)c3cc(Nc4ccc(N5CCN(C)CC5)cc4)nc(N4CCNCC4)c32)cc1, the log2FC [8] was -0.5222, the log2FC [9] was -0.0103 and the log2FC [10] was 0.5464.

For COc1ccc(Cn2nc(-c3ccccc3)c3cc(Nc4ccc(N5CCN(C)CC5)cc4)nc(N4CCN(C)CC4)c32)cc1, the log2FC [11] was 0.8618, the “fold change (FC)” value [12] was 0.1329 and the “fold change (FC)” value [13] was 0.3506. The “fold change (FC)” value [14] was -0.0407, the “fold change (FC)” value [15] was 0.9471 and the “fold change (FC)” value [16] was 0.1533. For the same molecule, the “fold change (FC)” value [17] was 0.5398, the Activity [18] was “Active” and the “fold change (FC)” value [19] was 0.5435. For the same molecule, the log2FC [20] was 0.8576, the “fold change (FC)” value [21] was 0.9139 and the log2FC [22] was -0.5372. The log2FC [23] was -0.5811, the “fold change (FC)” value [24] was 0.2099 and the log2FC [25] was 1.1948. The “fold change (FC)” value [26] was 0.0722, the log2FC [27] was -0.863 and the Activity [28] was “Active”. For the same molecule, the “fold change (FC)” value [29] was -0.5146, the Activity [30] was “Active” and the log2FC [31] was 0.6094. It also gave a log2FC [32] of -0.3836, a log2FC [33] of 0.5991 and a log2FC [34] of 0.3231. For the same molecule, the “fold change (FC)” value [35] was 0.6553.
